ChEMBL document CHEMBL3792308, “Synthesis and Evaluation of 2,6-Modified Purine 2'-C-Methyl Ribonucleosides as Inhibitors of HCV Replication” (ACS Med Chem Lett, 2016)

Tests used:
Hepatitis C virus = test: Antiviral activity against HCV infected in HuH7 Clone B cells assessed as inhibition of viral replication after 5 days by RT-PCR method; assay type: functional, organism-based, Hepacivirus hominis; details: 120 h
Outline: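 Huh7 cells carrying a subgenomic HCV replicon; HCV RNA extracted and amplified to measure replication inhibition. Tested up to 10 μM, and EC50 and EC90 are reported.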

[1] = Cytotoxicity against human PBMC after 6 days by trypan blue exclusion assay; assay type: cell-based; details: PBMC (peripheral blood mononuclear cells)
[2] = Cytotoxicity against human CEM cells after 6 days by trypan blue exclusion assay; assay type: cell-based; details: CEM (CCRF-CEM) cells
[3] = Cytotoxicity against African green monkey Vero cells after 3 days by hemocytometry; assay type: cell-based; details: chlorocebus sabaeus
[4] = Cytotoxicity against human HuH7 cells infected with HCV assessed as reduction in cellular rRNA level after 96 hrs by qRT-PCR analysis; assay type: cell-based, Huh-7
Outline: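 Huh7 toxicity was read in the same wells as the replicon assay, by extracting and amplifying cellular rRNA alongside HCV RNA.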

[5] = Drug metabolism in human HuH7 cells assessed as nucleoside monophosphate derivative formation at 50 uM after 4 hrs by LC-MS/MS analysis; assay type: ADME, cell-based; details: huh-7, 4 h
Outline: (§1)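 Huh7 cells incubated with 50 μM compound for 4 h at 37 °C, then washed with phosphate-buffered saline. Intracellular metabolites extracted with 70% ice-cold methanol in water and identified by LC–MS/MS, with nucleoside mono-, di- and triphosphate levels quantified.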

[6] = Drug metabolism in human HuH7 cells assessed as nucleoside diphosphate derivative formation at 50 uM after 4 hrs by LC-MS/MS analysis; assay type: ADME, cell-based; details: huh-7, 4 h; outline: as §1
[7] = Drug metabolism in human HuH7 cells assessed as nucleoside triphosphate derivative formation at 50 uM after 4 hrs by LC-MS/MS analysis; assay type: ADME, cell-based; details: huh-7, 4 h; outline: as §1

Row | EC50 (Hepatitis C virus) [µM] | EC90 (Hepatitis C virus) [µM] | SMILES | CC50 at 144 h [1] [µM] | CC50 at 144 h [2] [µM] | CC50 at 72 h [3] [µM] | CC50 at 96 h [4] [µM] | Drug metabolism [5] | Drug metabolism [6] | Drug metabolism [7]
1 | > 10 | > 10 | COc1nc(OC)c2ncn([C@@H]3O[C@H](CO)[C@@H](O)[C@@]3(C)O)c2n1 | > 100 | > 100 | > 100 | > 10 |  |  | 
2 | > 10 | > 10 | CONc1nc(N)nc2c1ncn2[C@@H]1O[C@H](CO)[C@@H](O)[C@@]1(C)O | > 100 | > 100 | > 100 | > 10 |  |  | 
3 | > 10 | > 10 | C=C(OCC)c1nc(N)nc2c1ncn2[C@@H]1O[C@H](CO)[C@@H](O)[C@@]1(C)O | > 100 | > 100 | > 100 | > 10 |  |  | 
4 | > 10 | > 10 | C[C@@]1(O)[C@H](O)[C@@H](CO)O[C@H]1n1cnc2c(N)nc(Cl)nc21 | > 100 | > 100 | > 100 | > 10 |  |  | 
5 | > 10 | > 10 | COc1nc(Cl)nc2c1ncn2[C@@H]1O[C@H](CO)[C@@H](O)[C@@]1(C)O | > 100 | > 100 | > 100 | > 10 |  |  | 
6 | 2.4 | 7.7 | CCOC(=O)[C@H](C)NP(=O)(OC[C@H]1O[C@@H](n2cnc3c(N=[N+]=[N-])nc(N)nc32)[C@](C)(O)[C@@H]1O)Oc1ccccc1 (stereo partly drawn) | > 100 | > 100 | > 100 | > 10 |  |  | 
7 | > 10 | > 10 | C[C@@]1(O)[C@H](O)[C@@H](CO)O[C@H]1n1cnc2c(N)nc(N=[N+]=[N-])nc21 | > 100 | > 100 | > 100 | > 10 |  |  | 
8 | > 10 | > 10 | C=C(OCC)c1nc(N)nc2c1ncn2[C@@H]1O[C@H](COP(=O)(N[C@@H](C)C(=O)OCC)Oc2ccccc2)[C@@H](O)[C@@]1(C)O (stereo partly drawn) | > 100 | > 100 | > 100 | > 10 |  |  | 
9 | > 10 | > 10 | C[C@@]1(O)[C@H](O)[C@@H](CO)O[C@H]1n1cnc2c(N)nc(ONC(=O)OCc3ccccc3)nc21 | > 100 | > 100 | > 100 | > 10 |  |  | 
10 | > 10 | > 10 | CCOC(=O)[C@H](C)NP(=O)(OC[C@H]1O[C@@H](n2cnc3c(N)nc(NOC)nc32)[C@](C)(O)[C@@H]1O)Oc1ccccc1 (stereo partly drawn) | > 100 | > 100 | 18 | > 10 |  |  | 
11 | > 10 | > 10 | C[C@@]1(O)[C@H](O)[C@@H](CO)O[C@H]1n1cnc2c(N=[N+]=[N-])nc(N)nc21 | > 100 | > 100 | > 100 | > 10 |  |  | 
12 | > 10 | > 10 | CCOC(=O)[C@H](C)NP(=O)(OC[C@H]1O[C@@H](n2cnc3c(OC)nc(OC)nc32)[C@](C)(O)[C@@H]1O)Oc1ccccc1 (stereo partly drawn) | > 100 | > 100 | > 100 | > 10 |  |  | 
13 | 0.3 | 0.9 | CC(C)(CO)C(=O)SCCOP(=O)(NCc1ccccc1)OC[C@H]1O[C@@H](n2cnc3c(=O)[nH]c(N)nc32)[C@](C)(O)[C@@H]1O (stereo partly drawn) | > 100 | > 100 | > 100 | > 100 |  |  | 
14 | 4.8 | 10 | CCOC(=O)[C@H](C)NP(=O)(OC[C@H]1O[C@@H](n2cnc3c(N)nc(ONC(=O)OCc4ccccc4)nc32)[C@](C)(O)[C@@H]1O)Oc1ccccc1 (stereo partly drawn) | > 100 | > 100 | > 100 | > 33 |  |  | 
15 | > 10 | > 10 | CONc1nc(N)c2ncn([C@@H]3O[C@H](CO)[C@@H](O)[C@@]3(C)O)c2n1 | > 100 | > 100 | > 100 | > 10 |  |  | 
16 | 6.3 | 9.9 | CCOC(=O)[C@H](C)NP(=O)(OC[C@H]1O[C@@H](n2cnc3c(OC)nc(Cl)nc32)[C@](C)(O)[C@@H]1O)Oc1ccccc1 (stereo partly drawn) | > 100 | > 100 | > 100 | > 10 |  |  | 
17 | > 10 | > 10 | COc1nc(O)nc2c1ncn2[C@@H]1O[C@H](CO)[C@@H](O)[C@@]1(C)O | > 100 | > 100 | > 100 | > 10 |  |  | 
18 | 4.1 | 9.2 | CCOC(=O)[C@H](C)NP(=O)(OC[C@H]1O[C@@H](n2cnc3c(OC)nc(ONC(=O)OCc4ccccc4)nc32)[C@](C)(O)[C@@H]1O)Oc1ccccc1 (stereo partly drawn) | > 100 | 24 | > 100 | > 33 |  |  | 
19 | > 10 | > 10 | COc1nc(N)c2ncn([C@@H]3O[C@H](CO)[C@@H](O)[C@@]3(C)O)c2n1 | > 100 | > 100 | > 100 | > 10 |  |  | 
20 | 1 | 2.8 | CCOC(=O)[C@H](C)NP(=O)(OC[C@H]1O[C@@H](n2cnc3c(N)nc(OC)nc32)[C@](C)(O)[C@@H]1O)Oc1ccccc1 (stereo partly drawn) | > 100 | > 100 | > 100 | > 10 | metabolite_detected | metabolite_detected | metabolite_detected
21 | > 10 | > 10 | C[C@@]1(O)[C@H](O)[C@@H](CO)O[C@H]1n1cnc2c(N)nc(O)nc21 | > 100 | > 100 | > 100 | > 10 |  |  | 
22 | > 10 | > 10 | CCOC(=O)[C@H](C)NP(=O)(OC[C@H]1O[C@@H](n2cnc3c(N)nc(O)nc32)[C@](C)(O)[C@@H]1O)Oc1ccccc1 (stereo partly drawn) | > 100 | > 100 | > 100 | > 10 |  |  | 
23 | 2.4 | 8 | C[C@@]1(O)[C@H](O)[C@@H](CO)O[C@H]1n1cnc2c(ONC(=O)OCc3ccccc3)nc(N)nc21 | > 100 | > 100 | > 100 | > 10 |  |  | 
24 | 0.3 | 5.5 | C[C@@]1(O)[C@H](O)[C@@H](CO)O[C@H]1n1cnc2c(NO)nc(N)nc21 | > 100 | > 100 | > 100 | > 10 |  |  | 
25 | > 10 | > 10 | CCOC(=O)[C@H](C)NP(=O)(OC[C@H]1O[C@@H](n2cnc3c(P(=O)(OCC)OCC)nc(N)nc32)[C@](C)(O)[C@@H]1O)Oc1ccccc1 (stereo partly drawn) | > 100 | > 100 | > 100 | > 10 |  |  | 
26 | > 10 | > 10 | CCOC(=O)[C@H](C)NP(=O)(OC[C@H]1O[C@@H](n2cnc3c(OC)nc(O)nc32)[C@](C)(O)[C@@H]1O)Oc1ccccc1 (stereo partly drawn) | > 100 | > 100 | > 100 | > 10 |  |  | 
27 | > 10 | > 10 | COc1nc(ONC(=O)OCc2ccccc2)nc2c1ncn2[C@@H]1O[C@H](CO)[C@@H](O)[C@@]1(C)O | > 100 | > 100 | > 100 | > 10 |  |  | 
28 | 1.7 | 5.3 | CCOC(=O)[C@H](C)NP(=O)(OC[C@H]1O[C@@H](n2cnc3c(N)nc(Cl)nc32)[C@](C)(O)[C@@H]1O)Oc1ccccc1 (stereo partly drawn) | > 100 | > 100 | > 100 | > 10 |  |  | 

Row | SMILES | EC50 (Hepatitis C virus) [µM] | EC90 (Hepatitis C virus) [µM] | CC50 at 144 h [1] [µM] | CC50 at 144 h [2] [µM] | CC50 at 72 h [3] [µM] | CC50 at 96 h [4] [µM] | Drug metabolism [5] | Drug metabolism [6] | Drug metabolism [7]
29 | CCOP(=O)(OCC)c1nc(N)nc2c1ncn2[C@@H]1O[C@H](CO)[C@@H](O)[C@@]1(C)O | > 10 | > 10 | > 100 | > 100 | > 100 | > 10 |  |  | 
30 | COc1nc(N)nc2c1ncn2[C@@H]1O[C@H](COP(=O)(N[C@@H](C)C(=O)OCC(C)(C)C)Oc2cccc3ccccc23)[C@@H](O)[C@@]1(C)O (stereo partly drawn) [BMS-986094] | 0.02 | 0.04 | 4.5 | 8 | 14 | 0.8 |  |  | 
31 | CCOC(=O)[C@H](C)NP(=O)(OC[C@H]1O[C@@H](n2cnc3c(NOC)nc(N)nc32)[C@](C)(O)[C@@H]1O)Oc1ccccc1 (stereo partly drawn) | 0.3 | 1 | > 100 | 32 | > 100 | > 10 |  |  | 
32 | CCOC(=O)[C@H](C)NP(=O)(OC[C@H]1O[C@@H](n2cnc3c(N)nc(N=[N+]=[N-])nc32)[C@](C)(O)[C@@H]1O)Oc1ccccc1 (stereo partly drawn) | 2.3 | 3 | > 100 | > 100 | > 100 | > 10 | metabolite_detected | metabolite_detected | metabolite_detected
